The text below walks through data of ChEMBL document CHEMBL1649083, “Discovery of novel inhibitors of the NorA multidrug transporter of Staphylococcus aureus” (2011).

Molecules are shown by their SMILES. Some results are limits rather than exact numbers.

The target in this assay is T1, Quinolone resistance protein NorA (Staphylococcus aureus) (UniProt P0A0J7).
T1 sequence (whole entry): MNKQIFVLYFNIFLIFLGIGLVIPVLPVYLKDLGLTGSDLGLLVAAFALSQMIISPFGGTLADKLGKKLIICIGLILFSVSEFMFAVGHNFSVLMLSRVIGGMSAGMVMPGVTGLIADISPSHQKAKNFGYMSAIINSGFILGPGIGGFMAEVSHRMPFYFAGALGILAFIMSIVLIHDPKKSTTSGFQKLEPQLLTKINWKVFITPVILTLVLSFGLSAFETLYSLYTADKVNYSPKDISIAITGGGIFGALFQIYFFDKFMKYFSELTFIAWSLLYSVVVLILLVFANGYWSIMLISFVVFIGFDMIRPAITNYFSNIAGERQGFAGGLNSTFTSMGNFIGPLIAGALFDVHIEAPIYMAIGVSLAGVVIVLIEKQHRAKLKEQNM
In words: Inhibition of NorA in Staphylococcus aureus 1199B assessed as reduction in ethidium bromide efflux at 50 uM by fluorimetry after 5 mins. The method, boiled down: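 S. aureus SA-1199B (NorA overexpressing via promoter up-mutation; GrlA A116E), EtBr-loaded cells. EtBr loss measured fluorometrically over a 5 min time course, in duplicate, as mean total efflux. Percent reduction calculated versus efflux without compound. Test compound at 50 μM; increasing concentrations were also run for dose-response profiles.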

In the case of `COc1ccc(OC[C@H]2CN(C)CC[C@@H]2c2ccccc2)cc1`, the inhibition came out at 47%.

Turning to `Cn1c(-c2ccc(OCCN3CCCCC3)cc2)cc(=O)c2ccccc21`, the inhibition was found to be 19.8%. In the case of `COc1cc(/C=C2\S/C(=N\c3ccccc3)N(c3ccccc3)C2=O)cc(Cl)c1OCC(N)=O` it was 18.3%. The figure for `Cn1c(-c2ccccc2)cc(=O)c2cc(O)c(O)cc21` is 0%.

In the case of `CCC(C)N1C(=O)S/C(=C\c2ccc(-c3cc(C(=O)O)ccc3Cl)o2)C1=O` (stereo not given), the inhibition was found to be 74.7%. As for `CC(C)N1C(=O)S/C(=C/c2cc(Br)ccc2OCc2ccc(C(=O)O)cc2)C1=O`, the inhibition came out at 3.1%.

In the case of `Cc1cc(C)cc(/N=C2\S/C(=C\c3ccc(C(=O)O)cc3)C(=O)N2c2cc(C)cc(C)c2)c1`, the inhibition is 55%.

For `CSc1ccc2c(c1)N(CCC1CCCCN1C)c1ccccc1S2` (stereo not given), the inhibition was above 88%. With `CN1C(=O)S/C(=C/c2ccc(-c3cc(C(=O)O)ccc3Cl)o2)C1=O`, the inhibition came to 20.9%.

For the compound `COc1cc2c(=O)cc(-c3ccccc3)n(C)c2cc1OC`, the inhibition is 9.4%. In the case of `CCOC(=O)c1cn(C2CC2)c2cc(N3CCC4=C(C3)/C(=N/O)C(C)CS4)c(N)cc2c1=O` (stereo not given) it was 91.2%; in that of `CCN(CC)CCOc1ccc(-c2cc(=O)c3ccccc3n2C)cc1`, 1.7%; in that of `CCOC(=O)c1cn(C2CC2)c2c(C)c(N3CCC4=C(C3)C(=O)CCS4)c(N)cc2c1=O`, 36.8%.

Consider `CCOC(=O)c1cn(C2CC2)c2c(C)c(N3CCC4=C(C3)/C(=N/OC)CCS4)c(N)cc2c1=O`, for which the inhibition was found to be 54.4%. Consider `CCOC(=O)c1cn(C2CC2)c2cc(N3CCC4=C(C3)/C(=N/OC)CCS4)c(N)cc2c1=O`, for which the inhibition was found to be 74.5%. In the case of `Cc1ccc(S(=O)(=O)Nc2ccc3c(c2)ncn3-c2ccccc2)cc1` it was 0%; in that of `COc1ccc(-c2cc(=O)c3ccccc3n2C)cc1`, 0%; in that of `CCOC(=O)c1cn(C2CC2)c2cc(N3CCC4=C(C3)C(=O)CCS4)c(N)cc2c1=O`, 35.7%.

With `CCN(CC)CCOc1cc(-c2ccc(OCCN3CCCCC3)cc2)nc2ccccc12`, the inhibition is 65.6%. Turning to `CCCOc1ccc(-c2cc(OCCN(CC)CC)c3ccccc3n2)cc1`, the inhibition was 93.4%.

In the case of `COc1cccc(CNC(C)C(O)c2ccccc2)c1` (stereo not given), the inhibition was determined as 2.8%. `COc1ccc(/C=C/C(=O)NCCc2c[nH]c3ccccc23)cc1OC`: the inhibition came out at 84%. The figure for `CCC(C)N1C(=O)S/C(=C/c2ccc(C(=O)O)cc2)C1=O` (stereo not given) is 0%.

As to `NS(=O)(=O)c1ccc(NC2=NC(=O)C(CC(=O)O)S2)cc1` (stereo not given), the inhibition was 0%. In the case of `Fc1ccc(C2=Nc3ccccc3SC2)cc1` it was 0%; in that of `Cc1ccc(-n2c(SCc3ccc(C(=O)O)cc3)nnc2-c2ccc(Cl)cc2)cc1`, 1.3%. In the case of `c1ccc(C2=Nc3ccccc3SC2)cc1` it was 0%. As to `c1ccc(CCN(Cc2ccccc2)Cc2cccc(OCc3ccccc3)c2)cc1`, the inhibition was 0%. Consider `Cc1c(NS(=O)(=O)c2ccc(F)cc2)c(=O)n(-c2ccccc2)n1C`, for which the inhibition is 3.2%. In the case of `CCOC(=O)c1cn(C2CC2)c2c(C)c(N3CCC4=C(C3)C(=O)C(C)CS4)c(N)cc2c1=O` (stereo not given) it was 50.5%; in that of `COc1ccccc1CNCc1cccc(C(F)(F)F)c1`, 30%; in that of `CCOc1ccc(C2C(C(=O)Nc3cccnc3)=C(C)Nc3nc(CCCO)nn32)cc1OC` (stereo not given), 14.8%. In the case of `COc1cc(/C=C2/SC(Nc3ccccc3F)=NC2=O)ccc1OCC(=O)O` it was 11.9%. In the case of `CCc1c(O)nc(SCC(=O)Nc2nc3ccccc3s2)[nH]c1=O` it was 19.1%; in that of `CCOC(=O)c1cn(C2CC2)c2cc(N3CCC4=C(C3)C(=O)C(C)CS4)c(N)cc2c1=O` (stereo not given), 63.5%. Regarding `CCCOc1ccc(-c2cc(=O)c3ccccc3n2CCN(CC)CC)cc1`, the inhibition turned out to be 57.3%. The figure for `O=C1NC(=O)/C(=C/c2ccc(-c3cc(C(=O)O)ccc3Cl)o2)S1` is 15.5%. The figure for `CN(C)CCCN1c2ccccc2Sc2ccc(Cl)cc21` is 76%; for `CCC(C)N1C(=O)S/C(=C\c2ccc(N3CCCC3)o2)C1=O` (stereo not given) it is 0%; for `Fc1ccc([C@@H]2CCNC[C@H]2COc2ccc3c(c2)OCO3)cc1` it is 73%. Consider `CCCOc1ccc(-c2cc(=O)c3ccccc3n2CCN2CCCCC2)cc1`, for which the inhibition turned out to be 75.1%.

As to `C[C@H](O)c1cccc(NC(=O)CC(c2ccccc2)c2ccccc2)c1`, the inhibition was found to be 31.4%. In the case of `COc1ccccc1C1=Nc2ccccc2SC1` it was 0%.

With `CN1CC[C@H](c2ccc(F)cc2)[C@@H](COc2ccc3c(c2)OCO3)C1`, the inhibition turned out to be 85%.

For `O=C(CSc1nnc(CNc2ccc(F)cc2)o1)N1c2ccccc2Sc2ccccc21`, the inhibition came out at 11.5%.

As to `CCOC(=O)c1cn(C2CC2)c2cc(N3CCNCC3)c(F)cc2c1=O`, the inhibition stood at 20.8%. Take `CN1CCN(CCCN2c3ccccc3Sc3ccc(Cl)cc32)CC1`: the inhibition is above 78%. The figure for `CCOC(=O)c1cn(C2CC2)c2cc(N3CCC4=C(C3)/C(=N/OC)C(C)CS4)c(F)cc2c1=O` (stereo not given) is 86.9%.

With `CCOC(=O)Nc1ccc2c(c1)N(C(=O)CCN1CCN(CCO)CC1)c1ccccc1CC2`, the inhibition was found to be 0%. In the case of `OCCN1CCN(CCCN2c3ccccc3Sc3ccc(C(F)(F)F)cc32)CC1` it was 75%. In the case of `CCOC(=O)c1cn(C2CC2)c2c(C)c(N3CCC4=C(C3)/C(=N/OC)C(C)CS4)c(N)cc2c1=O` (stereo not given) it was 21.4%; in that of `N#Cc1c(SCc2ccc(Cl)nc2)nc2c(c1C(F)(F)F)CCCC2`, 41.3%; in that of `CN(C)CCOc1ccc(-c2cc(=O)c3ccccc3n2C)cc1`, 4.4%. Turning to `CCCOc1ccc(-c2cc(=O)c3cc(OC)c(O)cc3n2C)cc1`, the inhibition turned out to be 9.1%. In the case of `CCCOc1ccc(-c2cc(=O)c3ccccc3n2C)cc1` it was 3.9%; in that of `CCOC(=O)CCSc1nc2c(c(C(F)(F)F)c1C#N)CC(C(C)(C)C)CC2` (stereo not given), 25.2%; in that of `CCCOc1ccc(C2=CSc3ccccc3N2C)cc1`, 0%.

For the compound `CCCOc1ccc(-c2cc(O)c3ccccc3n2)cc1`, the inhibition came out at 0%. On to `Cc1ccc(S(=O)(=O)Nc2ccc3c(c2)nc(C)n3Cc2ccccc2)cc1`, for which the inhibition stood at 30.6%.

Consider `Cc1ccc(S(=O)(=O)Nc2ccc3[nH]c(-c4ccco4)nc3c2)cc1`, for which the inhibition is 67.5%. As for `COc1cc(/C=C2\S/C(=N\c3ccccc3)N([C@@H]3CCCC[C@@H]3C)C2=O)ccc1OCC(=O)O`, the inhibition was 32.6%. In the case of `CCOC(=O)c1cn(C2CC2)c2c(C)c(N3CCC4=C(C3)C(O)CCS4)c(N)cc2c1=O` (stereo not given) it was 47.3%; in that of `CCOC(=O)c1cn(C2CC2)c2cc(N3CCC4=C(C3)/C(=N/O)C(C)CS4)c(F)cc2c1=O` (stereo not given), 22.5%.

As for `Cn1c(-c2ccc(O)cc2)cc(=O)c2cc(O)c(O)cc21`, the inhibition was determined as 0%.

`CCOc1ccc(-c2cc(=O)c3ccccc3n2C)cc1`: the inhibition was 10.8%. In the case of `CCOC(=O)c1cn(C2CC2)c2cc(N3CCC4=C(C3)C(O)CCS4)c(N)cc2c1=O` (stereo not given), the inhibition came to 26.3%. The figure for `CCOC(=O)CCCSc1nc2c(c(C(F)(F)F)c1C#N)CC(C)CC2` (stereo not given) is 48.6%. In the case of `COc1cc2c(=O)cc(-c3ccc(O)cc3)n(C)c2cc1OC` it was 0%; in that of `N#Cc1c(SCc2ccc(C(=O)O)cc2)nc2c(c1C(F)(F)F)CCCCC2`, 67.1%; in that of `Cc1ccc([C@H]2C(C#N)=C(N)Oc3cc(C)oc(=O)c32)o1`, 0%.

As for `COc1ccc(OC[C@@H]2CN(C)CC[C@H]2c2ccccc2)cc1` (relative stereo), the inhibition was found to be 50%. In the case of `Cc1ccc(N2CCN(C3=Nc4cc(Cl)ccc4Oc4ccccc43)CC2)cc1` it was 35.1%; in that of `COCCN1C(=O)/C(=C/c2ccc(O[C@@H](C)C(=O)O)c(OC)c2)S/C1=N\c1ccccc1`, 10.6%; in that of `Cn1c(-c2ccc(O)cc2)cc(=O)c2ccccc21`, 0%.

As for `CCOC(=O)c1cn(C2CC2)c2c(C)c(N3CCC4=C(C3)/C(=N/O)CCS4)c(N)cc2c1=O`, the inhibition was 36.2%.

Regarding `OCCN1CCN(CC/C=C2/c3ccccc3Sc3ccc(C(F)(F)F)cc32)CC1`, the inhibition worked out at 82%. The figure for `N#Cc1c(-c2ccc(F)cc2)cc(-c2ccccc2)nc1SCC(=O)N1CCC[C@@H]1C(=O)O` is 36.3%. As for `Cc1sc([C@@H]2C(C#N)=C(N)OC3=C2C(=O)CC(C)(C)C3)cc1COc1ccc(Br)cc1`, the inhibition was found to be 0%. The figure for `CCCOc1ccc(-c2cc(=O)c3cc(OC)c(OC)cc3n2C)cc1` is 0%; for `CCCOc1ccc(-c2cc(=O)c3ccccc3o2)cc1` it is 32.4%.

As to `Cn1c(-c2ccc(OCCN3CCOCC3)cc2)cc(=O)c2ccccc21`, the inhibition turned out to be 0%. In the case of `CC(C)Oc1ccc(-c2cc(=O)c3ccccc3n2C)cc1` it was 10.3%; in that of `O=C(O)c1ccc(N2C(=O)C[C@@H](S/C(=N\c3ccccc3)Nc3ccccc3)C2=O)cc1`, 0%. As to `OCCN1CCN(CC/C=C2\c3ccccc3Sc3ccc(C(F)(F)F)cc32)CC1`, the inhibition was found to be 72%.

For the compound `CCOc1cc(C2C(C#N)=C(N)Oc3[nH]nc(C)c32)ccc1OCc1cccc(F)c1` (single isomer, unassigned), the inhibition is 4.9%.

The inhibition is the change of the read-out against control, counted positive when it falls.
